One may read the Cmax as the maximum level reached in the sampled fluid or tissue.

Activity calls are given as the source filed them. The calls are words filed in the database; no cut-off is given here.

From ChEMBL document CHEMBL1275416, “Chlamydia pneumoniae growth inhibition in cells by the steroid receptor antagonist RU486 (mifepristone)” (Antimicrob Agents Chemother, 2008) come the findings set out here.

Data set [1] has as its system Chlamydia pneumoniae. The data set is described as follows: Antimicrobial activity against Chlamydia pneumoniae infected in HEp-2 cells 0.02 to 2 uM after 72 hrs. It counts as functional, organism-based. Put shortly: (§1)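 HEp-2 cells were infected with C. pneumoniae (MOI 10, centrifuged at 800 x g for 1 h at room temperature) and washed. They were seeded at 5 x 10^4 cells/well and cultured 72 h with RU486 (0.02 to 2 µM; ethanol vehicle control). Freeze-thaw lysates were serially diluted 10-fold onto HEp-2 monolayers, spun, grown 72 h at 37°C with cycloheximide 1 µg/ml, and FITC anti-Chlamydia stained for IFU counts. Means of three experiments.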

For data set [2], the system named is Chlamydia pneumoniae. The data set is described as follows: Antimicrobial activity against Chlamydia pneumoniae infected in HEp-2 cells. It counts as functional, organism-based. In a few lines: as §1
Data set [3] has as its system Chlamydia pneumoniae. The data set is described as follows: Antimicrobial activity against Chlamydia pneumoniae infected in HEp-2 cells at 20 uM. It counts as functional, organism-based.
A short description of data set [4]: Cytotoxicity against human Hep2 cells at 20 uM. The data set is classed as cell-based. The note with it: hep-2, 20 µM.
Data set [5] deals with Chlamydia pneumoniae. The data set is described as follows: Antimicrobial activity against Chlamydia pneumoniae infected in HEp-2 cells assessed as inhibition of bacterial replication at 2 uM after 24 hrs. The data set is classed as functional, organism-based. Put shortly: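 Time course: infected HEp-2 cells (MOI 10, centrifugation-assisted) were incubated with or without 2 µM RU486 for up to 72 h. At each time point, infective progeny in freeze-thaw lysates was titrated on fresh HEp-2 monolayers by IFU assay (72 h with cycloheximide 1 µg/ml, FITC anti-Chlamydia staining). Means ± SD, three experiments.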

Data set [6] relates to Chlamydia pneumoniae. The data set is described as follows: Antimicrobial activity against Chlamydia pneumoniae infected in HEp-2 cells at 2 uM after 72 hrs. The data set is classed as functional, organism-based. In a few lines: as §1
For data set [7], the system named is Chlamydia pneumoniae. The data set is described as follows: Antimicrobial activity against Chlamydia pneumoniae infected in HEp-2 cells at 2 uM after 72 hrs in presence of cycloheximide. The data set is classed as functional, organism-based. Put shortly: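 Infected HEp-2 cells were held 72 h with RU486 2 µM and/or cycloheximide 0.1 to 10 µg/ml, with untreated and ethanol controls. Infective progeny in cell lysates was counted by IFU assay on HEp-2 monolayers with FITC anti-Chlamydia antibody staining. Means ± SD of three experiments.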

Data set [8] has as its system Chlamydia pneumoniae. The data set is described as follows: Antimicrobial activity against Chlamydia pneumoniae infected in HEp-2 cells assessed as a reduction in 16S rRNA transcript at 2 uM after 24 hrs by RT-PCR. It counts as functional, organism-based. Put shortly: (§2)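 Infected HEp-2 cells (5 x 10^5 cells/well) were treated with RU486 2 µM with or without cycloheximide 1 µg/ml. Total RNA was extracted at harvest. C. pneumoniae 16S rRNA was quantified by real-time RT-PCR (50 cycles, melt-curve check), and copies per reaction were taken from a standard curve of diluted C. pneumoniae DNA. Means ± SD, three experiments.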

The subject of data set [9] is Chlamydia pneumoniae. The data set is described as follows: Antimicrobial activity against Chlamydia pneumoniae infected in HEp-2 cells assessed as a reduction in 16S rRNA transcript at 2 uM after 72 hrs by RT-PCR. The data set is classed as functional, organism-based. Put shortly:
as §2

Data set [10] has as its system Chlamydia pneumoniae. The data set is described as follows: Antimicrobial activity against Chlamydia pneumoniae infected in HEp-2 cells assessed as a reduction in 16S rRNA transcript at 2 uM after 24 hrs by RT-PCR in presence of cycloheximide. The data set is classed as functional, organism-based. In a few lines:
as §2

For data set [11], the system named is Chlamydia pneumoniae. The data set is described as follows: Antimicrobial activity against Chlamydia pneumoniae infected in HEp-2 cells assessed as a reduction in 16S rRNA transcript at 2 uM after 72 hrs by RT-PCR in presence of cycloheximide. The data set is classed as functional, organism-based. In a few lines:
as §2

Data set [12] concerns Chlamydia pneumoniae. The data set is described as follows: Antimicrobial activity against Chlamydia pneumoniae infected in HEp-2 cells assessed as growth inhibition at 2 uM pretreated for 1 hr before infection. It counts as functional, organism-based. Put shortly:
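Before infecting HEp-2 cells, the bacteria were pretreated with 2 µM RU486 for 1 h or left untreated. Cells were then cultured with or without RU486 2 µM or cycloheximide 1 µg/ml. Infective progeny in 72 h lysates was assessed by IFU assay. Means ± SD of three experiments.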

Data set [13] in a line: Cmax in pregnant women at 800 mg, po. Set-up: dose 800 mg, route oral. The note with it: female, human, in vivo. The data set is classed as ADME, organism-based.
Data set [14] is described as follows: Cytotoxicity against human Hep2 cells at >2 uM. The note with it: hep-2. It counts as cell-based.

Turning to `CC#C[C@]1(O)CC[C@H]2[C@@H]3CCC4=CC(=O)CCC4=C3[C@@H](c3ccc(N(C)C)cc3)C[C@@]21C` [MIFEPRISTONE], the Activity entry in the data set with Chlamydia pneumoniae [1] is “Dose-dependent effect”; in [4], “Toxic”; in data set [14], “Toxic”. The outcome in the data set with Chlamydia pneumoniae [2], with Chlamydia pneumoniae [3], with Chlamydia pneumoniae [6], in the data set on Chlamydia pneumoniae [7], in the data set on Chlamydia pneumoniae [8] and in the data set with Chlamydia pneumoniae [9] was Active. Besides, the inhibition result in the data set on Chlamydia pneumoniae [5] is “Active”. The outcome in the data set on Chlamydia pneumoniae [10], in the data set on Chlamydia pneumoniae [11] and with Chlamydia pneumoniae [12] was inactive. This molecule came in with a Cmax in data set [13] of 2500 ng/mL.
